Assay results: ChEMBL document CHEMBL4725226, “Discovery of a new potent inhibitor of mushroom tyrosinase (Agaricus bisporus) containing 4-(4-hydroxyphenyl)piperazin-1-yl moiety” (Bioorg Med Chem, 2020)
Calls of active or inactive are those of the source. No cut-off for these calls is given here.

Tests used:
Mushroom tyrosinase = Mushroom tyrosinase (Agaricus bisporus, UniProt O42713+Q00024+C7FF04+C7FF05); assay: Inhibition of diphenolase activity of mushroom tyrosinase using L-Dopa as substrate preincubated with substrate for 10 mins followed by enzyme addition and measured after 5 mins
In short: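 Diphenolase assay: sample (5–300 µM) with 1.25 mM L-DOPA in 0.05 M sodium acetate pH 6.8, preincubated 10 min at 25 °C; mushroom tyrosinase (333 U/mL stock) added last. Linear A475 rise followed up to 5 min; % inhibition, IC50 interpolated from dose-response curves; three replicates. Kojic acid standard at 8–35 µM.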

[1] = target: T1, Mushroom tyrosinase (Agaricus bisporus) (UniProt O42713+Q00024+C7FF04+C7FF05); assay: Noncompetitive inhibition of diphenolase activity of mushroom tyrosinase assessed as decrease in Vmax with constant Km at 2 to 8 uM using 0.6 to 5 mM L-dopa as substrate by Lineweaver-Burk double reciprocal plot analysis; details: dose microM 2-8
HeLa = assay: Cytotoxicity against human HeLa cells assessed as cell viability at 4 to 10 uM measured after 48 hrs by MTT assay; type: cell-based; details: dose 4-10 µM
In short: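 HeLa grown in DMEM with 10% FBS, 2 mM L-glutamine, penicillin/streptomycin, 37 °C, 5% CO2; seeded at 3 × 10^4/mL. Exposed 48 h to compound (4–100 µM in DMSO, DMSO-only control), then MTT (0.5 mg/mL final) 3 h at 37 °C, lysed in DMSO, OD 560 nm; mean ± SD of triplicates.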

[2] = Antioxidant activity assessed as ABTS radical scavenging activity incubated in dark for 1 min; type: functional
In short: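 ABTS radical cation generated from 7 mM ABTS plus 2.45 mM potassium persulfate (final), held dark at room temperature 24 h, then diluted to A734 0.700 ± 0.02. Sample added, kept dark at room temperature 1 min; drop in A734 read against a Trolox standard curve.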

[3] = target: T1, Mushroom tyrosinase (Agaricus bisporus); assay: Potency index, ratio of kojic acid IC50 to test compound IC50 for diphenolase activity of mushroom tyrosinase using L-Dopa as substrate preincubated with substrate for 10 mins followed by enzyme addition and measured after 5 mins

Structure (SMILES)	IC50 (Mushroom tyrosinase) [µM]	also measured
O=C(CCN1CCC(Cc2ccccc2)CC1)N1CCN(c2ccc(O)cc2)CC1	4.03	–
O=C(CN1CCC(Cc2ccc(F)cc2)CC1)N1CCN(c2ccccc2)CC1	9.6	–
O=C(CN1CCC(Cc2ccccc2)CC1)N1CCN(c2ccccc2)CC1	80.86	–
O=C(CN1CCC(Cc2ccccc2)CC1)N1CCN(c2ccc(O)cc2)CC1	3.8	inhibition [1]: Active; Activity (HeLa): Non-Toxic; EC50 [2]: 18.1 µM; Ratio IC50 [3]: 5
Cc1c(C)c2c(c(C)c1O)CCC(C)(C(=O)O)O2 (stereo not drawn) [TROLOX]	–	EC50 [2]: 13 µM
O=C(CN1CCC(Cc2ccc(F)cc2)CC1)N1CCN(c2ccc(O)cc2)CC1	4.49	–

The next lines start with results.

IC50 (Mushroom tyrosinase) [µM]	Structure (SMILES)	also measured
57.5	O=C(CCN1CCC(Cc2ccccc2)CC1)N1CCN(c2ccccc2)CC1	–
6.06	O=C(CCN1CCC(Cc2ccc(F)cc2)CC1)N1CCN(c2ccc(O)cc2)CC1	–
23.36	O=C(CCN1CCC(Cc2ccc(F)cc2)CC1)N1CCN(c2ccccc2)CC1	–
